This is an account of results in ChEMBL document CHEMBL3616416, “Imidazolidine-4-one derivatives in the search for novel chemosensitizers of Staphylococcus aureus MRSA: synthesis, biological evaluation and molecular modeling studies” (Eur J Med Chem, 2015).

Each structure is given as a SMILES string. In brackets after ≈: the same amount, converted by molar mass. Activity calls are given as the source filed them. The rule behind the calls is not given here.

Series [1] deals with Staphylococcus aureus. As to the kind of experiment: Resistance index, ratio of MIC for methicillin-resistant Staphylococcus aureus HEMSA to MIC for Staphylococcus aureus ATCC 25923. It is filed as functional.
Series [2] has as its system Staphylococcus aureus. The series can be described thus: Antimicrobial activity against methicillin-resistant Staphylococcus aureus HEMSA incubated for 20 hrs in presence of sulbactam by serial dilution broth microplate method. It is filed as functional. In a few lines:
(§1)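 Broth microdilution MIC per CLSI in Mueller-Hinton broth against clinical isolate MRSA HEMSA 5. Bacterial suspension adjusted to OD 0.5, diluted 1:100 and added to serial two-fold dilutions of test agent. Ampicillin/sulbactam used at 2:1 ratio. Growth read after 20 h at 37 °C.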

Series [3] relates to Staphylococcus aureus. As to the kind of experiment: Antimicrobial activity against Staphylococcus aureus ATCC 25923 incubated for 20 hrs in presence of sulbactam by serial dilution broth microplate method. The format is functional. The conditions noted are these: ATCC 25923, 20 h.
In series [4] the test system is Staphylococcus aureus. The series can be described thus: Antimicrobial activity against methicillin-resistant Staphylococcus aureus HEMSA incubated for 20 hrs by serial dilution broth microplate method. It is filed as functional. In a few lines:
as §1

The subject of series [5] is Staphylococcus aureus. As to the kind of experiment: Antimicrobial activity against Staphylococcus aureus ATCC 25923 incubated for 20 hrs by serial dilution broth microplate method. The format is functional. The settings on record: ATCC 25923, 20 h. In a few lines: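 Broth dilution per CLSI in Mueller-Hinton broth, serial two-fold dilutions; compounds alone against reference strain, inoculum from suspension at OD 0.5 diluted 1:100; read after 20 h at 37 °C. MIC taken as lowest concentration inhibiting growth.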

Series [6] in a line: Toxicity against HEK293 cells assessed as cell viability at 0.125 mM incubated for 48 hrs by EZ4U colorimetric assay. The format is cell-based. The settings on record: human, read-out: Activity. In a few lines:
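HEK-293 cells in DMEM with 10% FBS, penicillin/streptomycin, 37 °C, 5% CO2; seeded 1.5×10^4 cells/well, 24 h to 60% confluence; compound 0.01–250 µM for 48 h; EZ4U tetrazolium reagent 5 h, absorbance at 492 nm; doxorubicin positive control (0.005–100 µM); four repetitions.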

The target of series [7] is T1, Methicillin resistance mecR1 protein (Staphylococcus aureus) (UniProt P0A0B1).
T1 sequence (whole entry): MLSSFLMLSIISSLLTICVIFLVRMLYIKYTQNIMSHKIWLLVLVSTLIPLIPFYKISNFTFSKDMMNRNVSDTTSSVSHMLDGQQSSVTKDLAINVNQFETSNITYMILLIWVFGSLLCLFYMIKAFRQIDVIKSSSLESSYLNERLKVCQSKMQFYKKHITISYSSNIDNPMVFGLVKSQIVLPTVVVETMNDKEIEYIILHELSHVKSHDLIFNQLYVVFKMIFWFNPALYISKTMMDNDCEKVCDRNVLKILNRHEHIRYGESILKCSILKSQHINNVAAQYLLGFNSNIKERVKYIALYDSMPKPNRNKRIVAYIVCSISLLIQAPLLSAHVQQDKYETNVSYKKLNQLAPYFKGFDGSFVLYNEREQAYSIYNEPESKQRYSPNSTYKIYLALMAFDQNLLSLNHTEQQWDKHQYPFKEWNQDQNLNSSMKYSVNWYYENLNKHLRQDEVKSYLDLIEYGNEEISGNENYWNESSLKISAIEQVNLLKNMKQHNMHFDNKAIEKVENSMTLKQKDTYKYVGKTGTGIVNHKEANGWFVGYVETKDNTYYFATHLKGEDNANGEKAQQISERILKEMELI
The series can be described thus: Inhibition of MecR1 in methicillin-resistant Staphylococcus aureus HEMSA assessed as reduction in oxacillin A MIC at 0.125 mM incubated for 20 hrs by serial dilution broth microplate method. The method in brief:
(§2)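 Chemosensitization in MRSA HEMSA 5 measured by CLSI broth microdilution in Mueller-Hinton broth. Serial two-fold dilutions of antibiotic (oxacillin, cloxacillin, ampicillin/sulbactam 2:1, ciprofloxacin or neomycin) combined with compound at fixed concentration not exceeding ¼ of its own MIC. Inoculum OD 0.5 diluted 1:100. Read after 20 h at 37 °C. Result given as fold reduction of antibiotic MIC.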

For series [8], the system named is Staphylococcus aureus. As to the kind of experiment: Potentiation of oxacillin-induced antibacterial activity against Staphylococcus aureus ATCC 25923 assessed as reduction in oxacillin MIC at 0.125 mM incubated for 20 hrs by serial dilution broth microplate method. The format is functional.
Series [9] concerns the target T1, Methicillin resistance mecR1 protein (Staphylococcus aureus). As to the kind of experiment: Inhibition of MecR1 in methicillin-resistant Staphylococcus aureus HEMSA assessed as reduction in cloxacillin MIC at 0.125 mM incubated for 20 hrs by serial dilution broth microplate method. The method in brief:
as §2

The target is the same in series [10]. As to the kind of experiment: Inhibition of MecR1 in methicillin-resistant Staphylococcus aureus HEMSA assessed as reduction in ampicillin and sulbactam MIC at 0.125 mM incubated for 20 hrs by serial dilution broth microplate method. In a few lines: as §2
Series [11] relates to Staphylococcus aureus. The series can be described thus: Potentiation of […] antibacterial activity against Staphylococcus aureus ATCC 25923 assessed as reduction in cloxacillin MIC incubated for 20 hrs by serial dilution broth microplate method. It is filed as functional, organism-based.
The subject of series [12] is Staphylococcus aureus. As to the kind of experiment: Potentiation of […] antibacterial activity against Staphylococcus aureus ATCC 25923 assessed as reduction in ampicillin and sulbactam MIC MIC incubated for 20 hrs by serial dilution broth microplate method. The format is functional, organism-based.
The target in series [13] is T1, Methicillin resistance mecR1 protein (Staphylococcus aureus). As to the kind of experiment: Inhibition of MecR1 in methicillin-resistant Staphylococcus aureus HEMSA assessed as reduction in ciprofloxacin MIC at 0.125 mM incubated for 20 hrs by serial dilution broth microplate method. In a few lines:
as §2

Series [14] concerns Staphylococcus aureus. The series can be described thus: Potentiation of ciprofloxacin -induced antibacterial activity against Staphylococcus aureus ATCC 25923 assessed as reduction in […] MIC incubated for 20 hrs by serial dilution broth microplate method. It is filed as functional, organism-based.
Series [15] concerns Staphylococcus aureus. The series can be described thus: Potentiation of neomycin-induced antibacterial activity against Staphylococcus aureus ATCC 25923 assessed as reduction in […] MIC incubated for 20 hrs by serial dilution broth microplate method. The format is functional, organism-based.
The target in series [16] is T1, Methicillin resistance mecR1 protein (Staphylococcus aureus). As to the kind of experiment: Inhibition of MecR1 in methicillin-resistant Staphylococcus aureus HEMSA assessed as reduction in neomycin MIC at 0.125 mM incubated for 20 hrs by serial dilution broth microplate method.
Series [17] has the same target. The series can be described thus: Inhibition of MecR1 in methicillin-resistant Staphylococcus aureus HEMSA assessed as reduction in oxacillin A MIC at 0.0078 mM incubated for 20 hrs by serial dilution broth microplate method. In a few lines:
as §2

Series [18] deals with Staphylococcus aureus. As to the kind of experiment: Potentiation of oxacillin-induced antibacterial activity against Staphylococcus aureus ATCC 25923 assessed as reduction in oxacillin MIC at 0.0039 mM incubated for 20 hrs by serial dilution broth microplate method. It is filed as functional.
The target of series [19] is T1, Methicillin resistance mecR1 protein (Staphylococcus aureus). As to the kind of experiment: Inhibition of MecR1 in methicillin-resistant Staphylococcus aureus HEMSA assessed as reduction in cloxacillin MIC at 0.0078 mM incubated for 20 hrs by serial dilution broth microplate method. The method in brief: as §2
The target is the same in series [20]. As to the kind of experiment: Inhibition of MecR1 in methicillin-resistant Staphylococcus aureus HEMSA assessed as reduction in ampicillin and sulbactam MIC at 0.0078 mM incubated for 20 hrs by serial dilution broth microplate method. In a few lines:
as §2

Series [21] has the same target. As to the kind of experiment: Inhibition of MecR1 in methicillin-resistant Staphylococcus aureus HEMSA assessed as reduction in ciprofloxacin MIC at 0.0078 mM incubated for 20 hrs by serial dilution broth microplate method. The method in brief: as §2
Series [22] has the same target. As to the kind of experiment: Inhibition of MecR1 in methicillin-resistant Staphylococcus aureus HEMSA assessed as reduction in neomycin MIC at 0.0078 mM incubated for 20 hrs by serial dilution broth microplate method. In a few lines: as §2
Series [23] deals with Staphylococcus aureus. The series can be described thus: Potentiation of oxacillin-induced antibacterial activity against Staphylococcus aureus ATCC 25923 assessed as reduction in oxacillin MIC at 0.0625 mM incubated for 20 hrs by serial dilution broth microplate method. It is filed as functional.
Series [24] deals with T1, Methicillin resistance mecR1 protein (Staphylococcus aureus). As to the kind of experiment: Inhibition of MecR1 in methicillin-resistant Staphylococcus aureus HEMSA assessed as reduction in neomycin MIC at 0.125 mM incubated for 20 hrs by serial dilution broth microplate method. The method in brief:
as §2

With `CC1(C)S[C@@H]2[C@H](NC(=O)[C@H](N)c3ccccc3)C(=O)N2[C@H]1C(=O)O` [AMPICILLIN], the Ratio in series [1] was found to be 370. Moreover, the MIC in series [2] came out at 200 µM; in series [3], 0.54 µM.
For `O=C1NC(N2CCNCC2)=N/C1=C\c1c2ccccc2cc2ccccc12`, the MIC in series [4] and in series [5] was 500 µM (≈ 178 µg/mL) throughout. In addition, in series [6], the viability at 48 h, 125 µM was 91%. The fold change (FC) in series [7] stood at 64; in series [8], 2; in [9], 8. Moreover, the inhibition entry in [10], in series [13] and in series [16] was “inactive” throughout. Besides, the outcome in [11], in [12], in series [14] and in [15] was inactive. In series [1], the Ratio is 1.
Turning to `O=C1NC(N2CCNCC2)=N/C1=C\c1ccc2c(c1)Cc1ccccc1-2`, the values for the MIC in series [4] and in [5] were 31.3 µM (≈ 10.8 µg/mL) and 15.6 µM (≈ 5.37 µg/mL), respectively. For the same compound, the inhibition entry in series [17], in series [20], in series [21] and in series [22] was “inactive” throughout. Moreover, the “fold change (FC)” value in series [18] was 2; in series [19], 8. The result in series [11], in [12], in series [14] and in series [15] was inactive. In addition, in series [1], the Ratio worked out at 2.
For `O=C1NC(N2CCNCC2)=N/C1=C\c1ccc2ccccc2c1`, the values for the MIC in series [4] and in series [5] were 500 µM (≈ 153 µg/mL) and 250 µM (≈ 76.6 µg/mL), respectively. Also, the fold change (FC) in series [7] was found to be 128; in series [23], 2; in series [9], 256; in series [10] it was 4; in [13], 4. Also, the outcome in [11], in series [12], in series [14] and in [15] was inactive. In addition, in series [24], the inhibition result is “inactive”. Moreover, the Ratio in series [1] came to 2.
